Screening results as filed in PubChem BioAssay.
MEKK2 mut-MEK5 – signal of MEK5 binding to mutant human MEKK2 PB1 domain. bead flow cytometry, Alexa488-MEK5 binding to MEKK2 mutant. percent response, % at 10 µM. 290,000 tested, 0.35% active; in the data active = percent response above about 24%, passing the limit was not always enough
MEKK3 PB1 HTS – MEKK3-MEK5 PB1 interaction, increase or decrease; bead-based flow cytometry, Alexa488-MEK5 binding to MEKK3; actives lie on both sides; 0 = blocked by unlabeled MEK5, 100 = vehicle; binding response (% of control), % at 10 µM; 290,000 tested, 1.4% active; AID 1529;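 active = binding response more than 3 SD above or below the average of its plate-row segment, actives on both sides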;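 also: Alexa488 bead fluorescence after subtracting the streptavidin-only scavenger bead signal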
Target sequence (Q99759 whole entry, looked up): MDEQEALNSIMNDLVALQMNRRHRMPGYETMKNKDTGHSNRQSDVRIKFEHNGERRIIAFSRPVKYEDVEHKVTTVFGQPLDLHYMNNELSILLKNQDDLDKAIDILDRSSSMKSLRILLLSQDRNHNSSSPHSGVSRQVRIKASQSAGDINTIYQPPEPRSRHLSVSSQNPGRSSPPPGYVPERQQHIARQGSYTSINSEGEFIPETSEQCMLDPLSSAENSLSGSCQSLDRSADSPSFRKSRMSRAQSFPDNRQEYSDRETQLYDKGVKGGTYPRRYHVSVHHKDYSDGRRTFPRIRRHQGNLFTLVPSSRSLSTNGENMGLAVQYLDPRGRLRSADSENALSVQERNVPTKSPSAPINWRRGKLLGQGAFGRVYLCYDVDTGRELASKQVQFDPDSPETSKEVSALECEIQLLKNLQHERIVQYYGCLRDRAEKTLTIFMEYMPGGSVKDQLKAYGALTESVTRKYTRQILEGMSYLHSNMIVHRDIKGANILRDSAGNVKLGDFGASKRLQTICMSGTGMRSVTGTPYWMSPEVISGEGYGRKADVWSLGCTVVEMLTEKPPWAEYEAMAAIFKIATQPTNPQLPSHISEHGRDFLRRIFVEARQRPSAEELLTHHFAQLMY
ABCB1 inh – blocks JC-1 efflux by human ABCB1 transporter. P08183. inhibition, % at 6.6 µM. CCRF-Adr cells, flow cytometry. AID 1326. 190,000 tested, 0.067% active; in the data active = inhibition above about 40%;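 also: 0% = vehicle and 100% = reference inhibitor; higher value means more JC-1 retained so stronger ABCB1 efflux block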
MEKK2wt PB1 HTS – raises or lowers MEK5 binding to wildtype human MEKK2 PB1 domain; binding response (% of control), % at 10 µM; 290,000 tested, 1.1% active; bead flow cytometry, Alexa488-MEK5 binding to MEKK2 WT; actives lie on both sides; Q9Y2U5; AID 1531; in the data active = binding response below about 67% or above about 130%
ABCG2 inh – human ABCG2 inhibition, ABCB1 as counter-screen | Q9UNQ0 | IgMXP3 cells, JC-1 efflux, flow cytometry | inhibition, % at 6.6 µM | 190,000 tested, 0.1% active | AID 1325;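 active = inhibition above 80%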;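 also: 0% = DMSO and 100% = nicardipine control wells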
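Assay system – ABCG2 IgMXP3 and barcoded ABCB1 CCRF-Adr cell mix · Input – 3 million cells/mL in well · Reagent – JC-1 fluorescent substrate · Compound – single test compound dose, 6.6 µM final · Timing – 10 min exposure at 25 °C with rotation, no wash · Detection – flow cytometry of retained JC-1 fluorescence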
MEKK2wt confirm – raises or lowers MEK5 binding to wildtype human MEKK2, retest; shares compounds with MEKK3 PB1 HTS; 5,900 tested, 2.4% active; binding response (% of control), % at 10 µM; bead flow cytometry, Alexa488-MEK5 binding to MEKK2 WT; actives lie on both sides; in the data active = binding response below about 16% or above about 210%; inactive = in between
MEKK2mut-MEK5 – signal of MEK5 binding to mutant human MEKK2, retest; shares compounds with MEKK3 PB1 HTS; bead flow cytometry, Alexa488-MEK5 binding to MEKK2 mutant; percent response, % at 10 µM; 5,900 tested, 2% active; AID 1893; in the data active = percent response mostly above about 71%, no sharp cut-off; inactive = mostly below about 38%;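 also: higher means compound restores mutant binding toward wildtype level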
MEKK3 confirm – MEKK3-MEK5 PB1 inhibition, single concentration confirmation. shares compounds with MEKK3 PB1 HTS. bead flow cytometry, Alexa488-MEK5 binding to MEKK3; active compounds read low. binding response (% of control), % at 10 µM. 5,900 tested, 1.8% active;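 active = binding response below 72% of control, or above a set upper limit, though filed actives all read lower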;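 also: 100% = DMSO only wells and 0% = binding blocked by excess unlabeled MEK5; lower values mean stronger disruption of MEK5 binding to MEKK3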
Numbers without * were called inactive; . = no result given; [ ] = dose if it differs, or a comment. Most compounds without a hit are left out; they make up all but 2.3% or so of the library.

SMILES	MEKK2 mut-MEK5	MEKK3 PB1 HTS	ABCB1 inh	MEKK2wt PB1 HTS	ABCG2 inh	MEKK2wt confirm	MEKK2mut-MEK5	MEKK3 confirm
Cn1cccc1CC(=O)NNC(=O)Nc1ccc(Cl)cc1	1	100	0	101	25	.	.	.
O=S(=O)(c1ccc(N2CCOCC2)cc1)N1CCOCC1	5	104	0	107	0	.	.	.
CNC(=O)N(C1=NCCCCC1)c1ccc(Br)cc1	0	129*	-1	103	-13	107	7	107
CCOc1cc(C(=S)N2CCOCC2)ccc1OC(=O)c1ccc(C)cc1	-2	98	.	93	.	.	.	.
Cc1ccc(C)c(NC(=O)C2CCCN(S(=O)(=O)c3c(C)nn(C)c3C)C2)c1 (configuration not stated)	2	98	.	99	.	.	.	.
O/N=C(/c1ccccc1)c1cc2cc(Br)cc(Br)c2o1	2	101	.	103	.	.	.	.
Cc1ccc(S(=O)(=O)Nn2c(O)c(C=C3N=c4ccccc4=N3)sc2=S)cc1	-3	99	.	83	.	.	.	.
O=C1c2ccccc2-c2onc3ccc(NCc4ccco4)c1c23	-18	52*[inhibitor]	17	53*[inhibitor]	14	63	-22	59*
Cc1cc(OCCN2CCCCCC2)ccc1[N+](=O)[O-]	14	97	0	104	1	.	.	.
Cc1ccccc1C(=O)Nc1nnc(S(=O)(=O)N2CCCCC2)s1	-5	101	.	96	.	.	.	.
COc1ccccc1CCc1nnc(CCC(=O)NC(C)Cc2cccnc2)o1 (configuration not stated)	-16	47*[inhibitor]	0	55	1	101	3	105
CCOc1cccc(C(=O)NC(=S)Nc2ccc(N3CCN(CC)CC3)cc2)c1	12	108	2	130	4	.	.	.
CCN(CC)CC(O)Cn1c(C)c(-c2ccccc2)c2cc([N+](=O)[O-])ccc21 (configuration not stated)	30*	110	.	174*	.	165	43	111
Cc1ccccc1N1CCN(C2CCCN(C(=O)CCC3(C)CC3)C2)CC1 (configuration not stated)	4	105	.	104	.	.	.	.
Cc1c(C=O)c2cc(OCc3ccccc3)ccc2n1C	7	105	.	102	.	.	.	.
O=C(O)/C=C/c1ccc2ccccc2n1	-2	100	1	97	3	.	.	.
CC(C(=O)NCc1cccc(Cl)c1)N1C(=O)c2ccccc2C1=O (configuration not stated)	2	102	.	99	.	.	.	.
COc1ccc(C(=O)NN/C(C)=C/C(=O)C(F)(F)C(F)(F)C(F)(F)F)cc1	-1	130*	0	102	-2	95	-2	99
CCCc1c(C)nc2ccccc2c1SCCC#N	0	60*[inhibitor]	1	93	3	95	0	98
COc1ccc(C(CCNC(C)c2ccccc2)c2ccc(F)cc2)cc1 (configuration not stated)	46	107	2	156*	4	124	6	103
CCn1c(SCc2cccc(OC)c2)nc2ccccc2c1=O	-5	98	.	93	.	.	.	.
NCCc1c(-c2ccccc2)n(-c2ccccc2)c2ccccc12	62*	108	1	197*	1	155	35	111
Cc1cccc(NC(=S)N(CCCN2CCCC2)Cc2cccn2Cc2ccc(Cl)cc2)c1	65*	110	4	206*	7	169	41	109
